“And” between values parts separate entries of the source, which are not always exact repeats. Equal values may be shown once.
Tests used:
Assay type in all cases: functional, Mus musculus
[1] = test system: B16-F10; assay: Effect of 20 uM on B16-F10 melanoma cells (experiment 1)
How it was run: (§1)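 B16-F10 cells, cultured in vitro for no more than 10 passages, were exposed for 24 h to drug made up as a 1000 μM Me₂SO stock and diluted in medium. Controls were Me₂SO or saline. Cells were scraped, washed and set at 5 × 10⁵/mL in Hanks BSS, and 0.2 mL was given iv by tail vein to male C57Bl/6J mice aged 6–8 weeks. Black lung nodules were counted at 14 days, mean ± SD, ANOVA/Newman–Keuls.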

[2] = test system: B16-F10; assay: Effect of 2 uM on B16-F10 melanoma cells (experiment 1); how it was run: as §1
[3] = test system: B16-F10; assay: Effect of 100 uM on B16-F10 melanoma cells (experiment 1); how it was run: as §1
[4] = test system: B16-F10; assay: Effect of 2 uM on B16-F10 melanoma cells (experiment 2); how it was run: as §1
[5] = test system: B16-F10; assay: Effect of 100 uM on B16-F10 melanoma cells (experiment 2); how it was run: as §1
[6] = test system: B16-F10; assay: Effect of 20 uM on B16-F10 melanoma cells (experiment 2); how it was run: as §1

SMILES | Mean no. of lung colonies [1] | Mean no. of lung colonies [2] | Mean no. of lung colonies [3] | Mean no. of lung colonies [4] | Mean no. of lung colonies [5] | Mean no. of lung colonies [6]
CCOC(=O)COC(=O)[C@H]1[C@@H](C(N)=O)N(CC(=O)OCC)CCN1CC(=O)OCC | 43.4 | 33.2 | 37.1 | – | – | –
CCOC(=O)CN1CCN(CC(=O)OCC)[C@H]2C(=O)NC(=O)[C@H]21 | 160.7 | 159.7 | 142.5 | – | – | –
COC(=O)CN1CCN2CC(=O)NC(=O)[C@@H]2[C@@H]1C(N)=O | – | – | – | 86.2 | 56.7 | 101.3
O=C1CN2CCN3CC(=O)NC(=O)[C@H]3C2C(=O)N1 (some centres not stated) | – | – | – | 52.1 | 118.9 | 96.1
O=C1CN2CCN3CC(=O)NC(=O)[C@@H]3C2C(=O)N1 (some centres not stated) | 23.3 | 29.1 | 65.7 | 39.1 | – | 50.1 and 50.2

— ChEMBL document CHEMBL1121890, “Synthesis and antimetastatic properties of steroeoisomeric trycylic bis(dioxopiperazine) analogues in a B16 melanoma model” (1981)
